In ChEMBL document CHEMBL1157417, “Synthetic and pharmacological studies on new simplified analogues of the potent actin-targeting Jaspamide” (Bioorg Med Chem, 2008):
Active and inactive are the calls of the source. No cut-off for these calls is given here.

What was measured:
Assay type in all cases: functional, cell-based
A498 [1] = experiment: Effect on morphology in human A498 cells assessed as cell aberration at 100 umol after 16 hrs by microfilament immunofluorescence assay
How it was run: (§1)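 A-498 cells grown to near-confluency on glass coverslips, then exposed 16 h. Cytochalasin B served as the microfilament-depolymerising positive control. Microfilaments stained with monoclonal anti-actin and microtubules with monoclonal anti-β-tubulin, both visualised with fluorescein-conjugated anti-mouse IgG. Scored for binucleation and other cellular aberration.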

A498 [2] = experiment: Effect on morphology in human A498 cells assessed as appearance of binucleated cells after 16 hrs by microfilament immunofluorescence assay; how it was run: as §1
A498 [3] = experiment: Cytotoxicity against human A498 cells after 48 hrs by SRB binding assay; conditions: A498, 48 h
How it was run: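 A498 kidney adenocarcinoma cells kept in R-MEM with 10% FBS and 50 µg/mL gentamycin, 37 °C, 5% CO2. Seeded at about 15% confluency and left 24 h to attach. Treated in triplicate with varying concentrations for 48 h. Survival read by sulforhodamine B binding as a percentage of control cultures.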

Compound	Activity (A498 [1])	Activity (A498 [2])	IC50 (A498 [3]) [µM]
C[C@@H]1NC(=O)CC/C=C/CCCOC(=O)CCNC(=O)[C@@H](Cc2c[nH]c3ccccc23)NC1=O	inactive		
C=C1[C@@H](C)[C@H]2[C@H](Cc3ccccc3)NC(=O)[C@]23OC(=O)/C=C/[C@H](O)CCC[C@@H](C)C/C=C/[C@H]3[C@@H]1O		Active	
C[C@@H]1NC(=O)CCNC(=O)CCCNC(=O)C[C@H](c2ccccc2)NC(=O)[C@@H](Cc2c[nH]c3ccccc23)NC1=O	inactive		
C[C@@H]1NC(=O)CCCCCCCNC(=O)C[C@H](c2ccccc2)NC(=O)[C@@H](Cc2c[nH]c3ccccc23)NC1=O	inactive		
COc1ccc([C@H]2CC(=O)NCCCC(=O)NCCC(=O)N[C@@H](C)C(=O)N[C@H](Cc3c[nH]c4ccccc34)C(=O)N2)cc1	inactive		
C[C@@H]1NC(=O)CC/C=C/CCCOC(=O)C[C@H](c2ccccc2)NC(=O)[C@@H](Cc2c[nH]c3ccccc23)NC1=O	inactive		25
C[C@@H]1NC(=O)CCNC(=O)CCCNC(=O)CCNC(=O)[C@@H](Cc2c[nH]c3ccccc23)NC1=O	inactive		
CC1/C=C/CCCOC(=O)C[C@H](c2ccccc2)NC(=O)[C@@H](Cc2c[nH]c3ccccc23)NC(=O)[C@H](C)NC(=O)C1 (stereo not given in full)	inactive		25
